These results are taken from ChEMBL document CHEMBL4513216, “Probing the Open Global Health Chemical Diversity Library for Multistage-Active Starting Points for Next-Generation Antimalarials” (ACS Infect Dis, 2020).

This data set is described as follows: Toxicity liver stage against HepG2, at 10uM. In kind it is cell-based. Further details: test concentration 10 uM, cell line HepG2-A16-CD81EGFP. Conditions: human, HepG2-A16-CD81EGFP cells; read-out: INHIBITION
In short, it runs like this:
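Uninfected HepG2-A16-CD81EGFP cells, 3 × 10^3 per well, 1536-well, plated on prespotted compound at 10 μM final, parasite-free screening media added to match infected plates; puromycin 10 μM positive, DMSO 0.5% negative; run in parallel with 48 h PbLuc assay at 37 °C, 5% CO2; viability by CellTiter-Glo luminescence, normalized to controls.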
Regarding `CCCN1CCN(C(=O)c2cnccc2C)[C@H]2CS(=O)(=O)C[C@H]21`, the cytotoxicity at 10 µM was -1.7%.

On to `CC[C@H]1CN(C(=O)c2cccnc2)CC[C@H]1CC(=O)NC1CC1`, for which the cytotoxicity at 10 µM came to 4.18%. For `Cc1ncsc1CCC(=O)N1CCCC[C@H](N(C)C)C1` the value was -22.5%; for `Cc1cnn(CCNCc2ccccc2OCc2cccnc2)c1`, 3.8%; for `CN1C(=N)NC(=O)/C1=C/c1ccc(-c2ccc(Br)cc2)o1`, 5.39%. `O=C(N1CCOCC1)N1CCC2(CC1)CN(c1ccccn1)CCO2`: the cytotoxicity at 10 µM was -78.2%.

For the molecule `O=C(CC1CC1)N[C@@H]1CN(Cc2nccs2)C[C@@H]2CCCO[C@@H]21`, the cytotoxicity at 10 µM was determined as 8.85%. The figure for `N#Cc1ncn(CCC(=O)Nc2ccc(Cl)cc2F)n1` is -8.94%; for `CCCC(C)N(C)Cc1nnc(-c2ccco2)o1` (stereo not drawn) it is 2.49%; for `Cc1c(CN2CCCC(c3[nH]ncc3S(C)(=O)=O)C2)cnn1C` (stereo not drawn) it is 4.69%. For `Clc1ccccc1Cn1cc(CNC2CCc3ncnn3C2)cn1` (stereo not drawn), the cytotoxicity at 10 µM was found to be 1.91%. With `CCC(=O)NC1CCCN(C(=O)Nc2cccc(COC(C)C)c2)C1` (stereo not drawn), the cytotoxicity at 10 µM is 7.96%. The figure for `Cc1noc(C)c1CN1CCN(C(=O)CCn2cncn2)CC1` is 0.975%. For `CC(=O)N1CCC2(CC1)c1ncc(-c3ccc(F)cc3)n1CCN2C` the value was -101%; for `Cc1nnc(C2Cc3ccccc3CN2Cc2nc(C(C)C)no2)o1` (stereo not drawn), -22%; for `O=C(CSc1ccc2c(c1)OCCO2)NS(=O)(=O)c1ccccc1Br`, -4.62%. Turning to `O=C([C@H]1C[C@H]2CN(c3ncc(F)cn3)C[C@@H]1O2)N1CCOCC1`, the cytotoxicity at 10 µM is -109%. For `CC(NC(=O)NCCCOc1ccccc1F)c1nncn1C` (stereo not drawn) the value was -8.77%; for `c1cc(CN2CCc3c(nnn3CC3CC3)C2COCC2CC2)co1` (stereo not drawn), 2.02%; for `Cc1cc(C)c(CNC(=O)Cc2ccc3c(c2)CCCC3)c(=O)[nH]1`, -7.39%.

Regarding `c1csc(CN2CCC3(CC2)CCN(CC2CCOCC2)C3)n1`, the cytotoxicity at 10 µM is 3.83%.

For `CC(C)C(=O)N1CCCC2(CC(C(=O)NCc3cccnc3)=NO2)C1` (stereo not drawn), the cytotoxicity at 10 µM is -2.77%.

Take `Cc1cc(NCCSc2nccn2C)n2ncnc2n1`: the cytotoxicity at 10 µM came to 17.5%.

As for `CN1CCc2nc3cc(C(=O)NCc4cccs4)ccc3c(=O)n2CC1`, the cytotoxicity at 10 µM came to 0.207%. Consider `COCCN1CCCC2(CCN(c3nccc4ccccc34)C2)C1=O` (stereo not drawn), for which the cytotoxicity at 10 µM is -0.212%. The figure for `COC(=O)C1CCN(C(=O)c2ccc(N(C)S(C)(=O)=O)c(C)c2)CC1` is -1.18%; for `O=C(Cn1ccc2ncccc2c1=O)N1CCCCC1` it is -7%.

Turning to `CC(c1nc(C(C)(C)C)no1)S(=O)(=O)CC(=O)N1CCCC1` (stereo not drawn), the cytotoxicity at 10 µM was -2.21%. Regarding `Cc1cccc(C2(C(=O)NS(=O)(=O)c3cnn(C)c3)CCCC2)c1`, the cytotoxicity at 10 µM was -3.62%. As to `c1csc(-c2nc(CN3CCOC(Cn4cccn4)C3)cs2)c1` (stereo not drawn), the cytotoxicity at 10 µM was -8.25%. Consider `Cc1cnc(C(=O)N2CCCCC2c2ccc(CN(C)C)cc2)cn1` (stereo not drawn), for which the cytotoxicity at 10 µM is -2.46%. For `O=C(NCC1CC1)[C@H]1C[C@H]2CN(C(=O)NCC3CCCCC3)C[C@@H]1O2` the value was 3.79%; for `Cc1cccc(COC[C@H]2CC[C@H]3[C@H](CCN3Cc3ccco3)O2)n1`, -172%; for `O=C(c1cnc(-c2ccccc2)s1)N1CCOC2(CCCC2)C1`, -1.52%. In the case of `Cc1ccc(C(=O)NCC2CCN(Cc3ccccc3C#N)C2)cn1` (stereo not drawn), the cytotoxicity at 10 µM was 1.48%.

`O=C1NCC(C(=O)NCc2ccccc2CN2CCOCC2)N1` (stereo not drawn): the cytotoxicity at 10 µM came out at 3.64%. As for `O=C(C1CCC1)N1C2CCC(O)(CC2)C1CN1CCOCC1` (stereo not drawn), the cytotoxicity at 10 µM is -1.63%. The figure for `c1ccc(NCc2cn3c(n2)CN(Cc2cccs2)CC3)nc1` is 5.22%; for `COc1cccc(CNCc2c(C(C)C)nn(C)c2N(C)C)c1OC` it is 1.87%; for `CCN1CCC2(COCc3c(C)nc(N4CCOCC4)nc32)C1` (stereo not drawn) it is -141%. Take `NC(=O)Nc1cccc(Oc2ccccn2)c1`: the cytotoxicity at 10 µM was determined as 4.39%. The figure for `Cc1csc(N2CCCN(C(=O)c3ccsc3)CC2)n1` is 5.28%. For `CCOc1ncccc1CNCc1c(C)nn(C)c1N(C)C` the value was -1.35%; for `Cc1nccn1CCN(C)C(=O)C1CCCN(C2CCOCC2)C1` (stereo not drawn), 0.417%. Consider `CC(=O)N(Cc1ncc(C(C)C)o1)C1CCN(Cc2ccno2)C1` (stereo not drawn), for which the cytotoxicity at 10 µM was -11.1%.

As for `Cc1cc(C)cc(OCCN(C)Cc2cscn2)c1`, the cytotoxicity at 10 µM is 6.56%. The figure for `COc1ccc(CNC(=O)CCc2nnc3ccccn3c2=O)cc1` is -13.5%; for `CC(=O)N1CCN(C(=O)NCc2ccccc2Cn2cncn2)CC1` it is 0.0453%.

Take `O=C(Nc1ccccc1F)N(CCO)Cc1ccsc1`: the cytotoxicity at 10 µM worked out at 2.05%.

For `CN(Cc1ccco1)C1CCC12CCN(C(=O)C1CCOCC1)CC2` (stereo not drawn), the cytotoxicity at 10 µM is -2.92%.

For `COCCn1cc(NC(=O)NC(C)Cc2c(F)cccc2F)cn1` (stereo not drawn), the cytotoxicity at 10 µM was -4.5%. The figure for `O=C(NC[C@@H]1CCCN1)c1cc(COc2cccc(C(F)(F)F)c2)[nH]n1` is -8.31%; for `Cc1ccc(C(C)NC(=O)N2CCN(S(C)(=O)=O)CC2)o1` (stereo not drawn) it is 25.3%; for `CC(CN1CCOCC1)N(Cc1ccccc1)Cc1ccncc1` (stereo not drawn) it is 5.5%. Consider `CC(=O)c1ccc(OCC(=O)c2cccn2C)cc1`, for which the cytotoxicity at 10 µM was 27.6%.

In the case of `CCc1nsc(N2CCC3(CC2)OCCO3)n1`, the cytotoxicity at 10 µM is 2.24%. For `CCOCC1CN(Cc2ccc3c(c2)OCO3)Cc2nccn2C1` (stereo not drawn) the value was -126%; for `CCn1nc(C)c2c1cnn2CCNS(C)(=O)=O`, 7.55%; for `Cc1nc2ncnn2c(C)c1CCC(=O)Nc1cccn(C)c1=O`, -9.59%. Consider `O=C(c1ccc[nH]1)N1CC2(CCN(c3nccs3)C2)C1`, for which the cytotoxicity at 10 µM was found to be 5.68%. Regarding `O=C(c1ccco1)N1CCOC2(COCCN(c3ncccn3)C2)C1` (stereo not drawn), the cytotoxicity at 10 µM is -102%.

For the molecule `CSCC(=O)N1CCC2(CC1)c1ccccc1CC2O` (stereo not drawn), the cytotoxicity at 10 µM is -19.8%. Turning to `N#Cc1ccc(CNC(=O)NC2CCN(CC(F)(F)F)C2)cc1` (stereo not drawn), the cytotoxicity at 10 µM came out at 7.06%. In the case of `O=C(CCn1ccc2ccccc21)N1CCC(Nc2cccnn2)CC1`, the cytotoxicity at 10 µM worked out at 3.79%. The figure for `COCCN1C[C@H]2CN(Cc3cccc(OC)c3)CCN2C1=O` is 7.91%.

Consider `NC(=O)C1CCN(CCc2ccc(NCc3ccoc3)cc2)CC1`, for which the cytotoxicity at 10 µM was -26.2%. Take `CN(C)C(=O)c1ccn(COc2ccccc2Cl)n1`: the cytotoxicity at 10 µM was found to be 6.91%. Regarding `NC(=O)c1cccc(CN2CCOC(Cn3cccn3)C2)c1` (stereo not drawn), the cytotoxicity at 10 µM is -2.69%. For `COC(=O)CSCc1noc(-c2ccc(Cl)cc2)n1` the value was 1.94%; for `CC(C)N(CC(N)=O)Cc1c(Cl)ccc2cccnc12`, 11.8%; for `Cn1ccnc1C1CCN(S(=O)(=O)c2ccc3c(c2)OCCO3)CC1`, -13.5%. In the case of `Cn1c(=O)c2c(n3ncnc13)NC(=O)CC2c1cccc(Br)c1` (stereo not drawn), the cytotoxicity at 10 µM came out at 7.83%. The figure for `CSCCC(=O)N1CCCC(n2ccnc2)C1` (stereo not drawn) is -6.28%; for `O=C1CC[C@H](C(=O)N(CCc2ccccc2)C2CCOC2)N1` (stereo partly drawn) it is 1.15%. The figure for `CCc1c(C(=O)NCC2CCS(=O)(=O)C2)cnn1-c1ccccc1` (stereo not drawn) is -8.22%. On to `COc1ccccc1CC(=O)NCc1ccnc(NC2CC2)c1`, for which the cytotoxicity at 10 µM is -4.06%. The figure for `COc1ccccc1CC(C)CC(=O)N(C)Cc1cc(C)on1` (stereo not drawn) is 3.8%; for `CCc1ccc(S(=O)(=O)Nc2cnc(N3CCOCC3)nc2)cc1` it is -7.72%; for `CCn1cc(C(=O)NCCN2CCCc3ccccc32)c(C)n1` it is 4.23%. As to `CC(C)c1nnc2n1CC(CNCc1cccnc1)CC2` (stereo not drawn), the cytotoxicity at 10 µM came out at 6.59%. For `FC(F)(F)COc1ccc(CSCc2ccon2)cn1` the value was -4.52%; for `COC(=O)CN1CCSC(c2ccccc2)C1` (stereo not drawn), 17.8%. With `CC1(C)CC(N(Cc2ccccc2)Cc2cccnc2)CC(C)(C)N1`, the cytotoxicity at 10 µM is 2.67%. As for `COc1ccc(CC(=O)N2CCCC(c3cc(C)[nH]n3)C2)cc1` (stereo not drawn), the cytotoxicity at 10 µM is -7.69%.

`Cc1occc1C(=O)N1CCC2(CCCN(CC3CCC3)C2=O)C1` (stereo not drawn): the cytotoxicity at 10 µM was -5.47%. The figure for `CCC(C(=O)N(Cc1ccccc1OC)C1CC1)n1cccn1` (stereo not drawn) is -44%; for `Cc1cc(NC(=O)N2CCN(c3cccs3)CC2)ccc1C(N)=O` it is -7.79%.

For `COc1ccc(N2CCCN(C(=O)Cc3csc(C)n3)CC2)cc1`, the cytotoxicity at 10 µM came out at 3.91%. On to `CCn1c(C2CCCN(Cc3ccc(F)cc3Cl)C2)nn(C)c1=O` (stereo not drawn), for which the cytotoxicity at 10 µM was -2.75%. For `COc1cccc(OCC2CCCN(c3cc(C(N)=O)ccn3)C2)c1` (stereo not drawn), the cytotoxicity at 10 µM came out at 2.13%. The figure for `Cn1cccc1C(=O)NC(C)(C(N)=O)c1cccc(C(F)(F)F)c1` (stereo not drawn) is 3.61%; for `Cc1nnc(C(C)N2CCCN(Cc3ccc(C#N)cc3)CC2)o1` (stereo not drawn) it is -11.1%; for `CC(CN1CCCC1=O)NC(=O)Nc1ccccc1Cn1cccn1` (stereo not drawn) it is -1.33%. Regarding `CCc1cc(=O)[nH]c(NC2CCN(S(=O)(=O)c3ccccc3)CC2)n1`, the cytotoxicity at 10 µM was -5.49%. The figure for `CN1CCCCC1CCC(=O)NCCSc1cnn[nH]1` (stereo not drawn) is 0.00194%. Consider `Cn1ncc2c(N[C@H]3CCCC[C@@H]3O)nc(C(C)(C)C)nc21`, for which the cytotoxicity at 10 µM is -21.5%. With `CCc1nc(Cn2ccnc2-c2nccn2C)no1`, the cytotoxicity at 10 µM is -42%. Consider `c1cncc(CNc2cncc(C3CCCN3)n2)c1` (stereo not drawn), for which the cytotoxicity at 10 µM amounted to 9.93%.
